Published values of several laboratories.
Lines come from different studies, so protocols differ.
Target: Myosin light chain kinase family member 4 (MYLK4, Homo sapiens, UniProt Q86YV6)
One construct used (Q86YV6 1-388): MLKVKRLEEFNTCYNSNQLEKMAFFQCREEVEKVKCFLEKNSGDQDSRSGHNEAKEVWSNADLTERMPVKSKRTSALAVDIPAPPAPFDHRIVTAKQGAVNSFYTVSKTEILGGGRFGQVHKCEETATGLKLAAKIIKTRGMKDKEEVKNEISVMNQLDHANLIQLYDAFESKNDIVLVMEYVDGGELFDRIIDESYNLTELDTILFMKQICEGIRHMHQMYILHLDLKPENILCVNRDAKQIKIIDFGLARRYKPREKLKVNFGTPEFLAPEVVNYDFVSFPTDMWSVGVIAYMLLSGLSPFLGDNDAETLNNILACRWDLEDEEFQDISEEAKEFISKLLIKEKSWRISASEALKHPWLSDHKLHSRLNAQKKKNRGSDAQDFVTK

Cc1ccc(C(=O)Nc2ccc(CN3CCN(C)CC3)c(C(F)(F)F)c2)cc1C#Cc1cnc2cccnn12
remaining activity (enzyme activity, inhibitor; 23.5 nM): 92%

Nc1ncnc2occ(-c3ccc(NC(=O)Nc4cc(C(F)(F)F)ccc4F)cc3)c12
remaining activity (enzyme activity, inhibitor; 20 µM): 48%

Nc1c(C(=O)NCc2ccc(C(=O)NCCCC3CCCCC3)cc2)cnn1-c1ccccc1
remaining binding (cell-free assay, competition with immobilised ligand; 0.1 µM): 100%

O=C(Nc1cnn(-c2csc(C(=O)NC3COC3)c2)c1)Nc1c(F)cccc1Cl
remaining activity (enzyme activity, inhibitor; 5 µM): 91.7%

Fc1cccc(-n2cnc3c(NCc4nc5c(F)c(F)ccc5[nH]4)nc(N4CCOCC4)nc32)c1
binding vs control (binding, competition with immobilised ligand; 10 µM): 2.1%

O=C(Nc1cnn(-c2csc(C(=O)NC3COC3)c2)c1)Nc1ccccc1Cl
remaining activity (enzyme activity, inhibitor; 5 µM): 85.2%

CCCOc1ccc([C@@H]2[C@@H](C(=O)O)[C@H](c3ccc4c(c3)OCO4)CN2CC(=O)Nc2c(CC)cccc2CC)cc1
remaining binding (cell-free assay, competition with immobilised ligand; 1 µM): 100%

O=[N+]([O-])c1cccc2[nH]c(CNc3nc(N4CCOCC4)nc4c3ncn4-c3ccsc3)nc12
binding vs control (binding, competition with immobilised ligand; 10 µM): 2.6%
